From ChEMBL document CHEMBL2202989, “New adamantane phenylalkylamines with σ-receptor binding affinity and anticancer activity, associated with putative antagonism of neuropathic pain” (J Med Chem, 2012)

What was measured:
[1] = system: BXPC-3; experiment: Cell cycle arrest in human BxPC3 cells assessed as accumulation at S phase at 0.5 uM after 24 hrs using propidium iodide staining by FACS analysis (reference value: 33 %); format: functional
Procedure, shortened: (§1)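 Cells were plated 24 h before treatment and exposed for 24 h at final 0.5, 5, 15 and 50 μM in 0.5% DMSO, against vehicle-treated controls. Cells were then trypsinised and fixed in cold ethanol for 3 h at 4 °C. They were stained in a mix of RNase (200 μg/mL) and PI (1 mg/mL) for 45 min at room temperature in the dark. Flow cytometry used 488 nm excitation and 10 000 gated cells. Phase percentages were assigned from DNA content.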

[2] = system: Mus musculus; experiment: Toxicity in CD1 mouse assessed as mortality at 40 to 55 mg/kg, ip for 2 to 3 weeks; format: organism-based; design: route intraperitoneal; details: in vivo
Procedure, shortened: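 CD-1 (male and female) and SCID mice dosed ip at 40−55 mg/kg in 5% Tween 80 for chronic 2−3 week regimens. Deaths and body weight loss compared with vehicle (Tween 80 or Cremophor) and reference-drug groups. Weight loss, neurological, behavioral and dietary changes recorded as toxicity signs.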

[3] = system: BXPC-3; experiment: Growth inhibition of human BxPC3 cells after 48 hrs by SRB assay; format: functional; details: BXPC-3, 48 h
Procedure, shortened: (§2)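 Cells grown in RPMI 1640 with 5% heat-inactivated FCS, 2 mM L-glutamine and antibiotics, 37 °C, 5% CO2. Seeded at 3500–30000 cells/well and left 24 h before dosing. DMSO solutions added at 10-fold dilutions from 100 to 0.01 μM for 48 h. Cells TCA-fixed and SRB-stained, absorbance read at 540 nm; GI50 derived against the time-zero plate.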

[4] = system: U-251; experiment: Growth inhibition of human U251 cells after 48 hrs by SRB assay; format: functional; details: U-251, 48 h; procedure, shortened: as §2
[5] = system: OVCAR-5; experiment: Antitumor activity against human OVCAR5 cells xenografted in SCID mouse assessed as bone metastasis at 55 mg/kg, ip administered 5 consecutive days in a week for two cycles measured after 2 cycles relative to control; format: functional; details: OVCAR-5, ip, route intraperitoneal, read-out: TGI
Procedure, shortened: (§3)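 SCID mice carried OVCAR5 xenografts (10^6 cells per inoculum), 16 mice (32 tumors) per group, with ip dosing in 5% Tween 80 from a tumor volume of about 100 mm3. Caliper volume was measured twice weekly and %ΔT/ΔC derived. At termination, primary tumors were weighed and secondary metastases were scored at axillary and bone sites (n = 7−8). Two-tailed t test.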

[6] = system: OVCAR-5; experiment: Antitumor activity against human OVCAR5 cells xenografted in SCID mouse assessed as tumor growth inhibition at 55 mg/kg, ip administered 5 consecutive days in a week for two cycles measured after 2 cycles relative to control; format: functional; details: OVCAR-5, ip, route intraperitoneal, read-out: TGI; procedure, shortened: as §3
[7] = system: BXPC-3; experiment: Antitumor activity against human BxPC3 cells xenografted in SCID mouse assessed as tumor growth inhibition at 50 mg/kg, ip administered 3 consecutives days per week for one cycle relative to control; format: functional; details: BXPC-3, ip, route intraperitoneal, read-out: TGI
[8] = system: PC-3; experiment: Induction of apoptosis in human PC3 cells assessed as cleaved caspase3 containing cells at 50 uM by antibody-based FACS analysis (reference value: 3.2%); format: functional
[9] = system: BXPC-3; experiment: Induction of apoptosis in human BxPC3 cells assessed as cleaved caspase3 containing cells at 5 uM by antibody-based FACS analysis (reference value: 8.2 %); format: functional
[10] = system: PC-3; experiment: Induction of apoptosis in human PC3 cells assessed as late apoptosis at 50 uM using annexin V/7-AAD by FACS analysis (reference value: 3 %); format: functional
[11] = system: PC-3; experiment: Induction of apoptosis in human PC3 cells assessed as late apoptosis at 5 uM using annexin V/7-AAD by FACS analysis (reference value: 3 %); format: functional
[12] = system: PC-3; experiment: Induction of apoptosis in human PC3 cells assessed as early apoptosis at 15 uM using annexin V/7-AAD by FACS analysis (reference value: 5 %); format: functional
[13] = system: PC-3; experiment: Induction of apoptosis in human PC3 cells assessed as healthy cells at 50 uM using annexin V/7-AAD by FACS analysis (reference value: 91 %); format: functional
[14] = system: PC-3; experiment: Induction of apoptosis in human PC3 cells assessed as healthy cells at 5 uM using annexin V/7-AAD by FACS analysis (reference value: 91 %); format: functional
[15] = system: PC-3; experiment: Induction of apoptosis in human PC3 cells assessed as healthy cells at 15 uM using annexin V/7-AAD by FACS analysis (reference value: 91 %); format: functional
[16] = system: BXPC-3; experiment: Induction of apoptosis in human BxPC3 cells assessed as late apoptosis at 50 uM using annexin V/7-AAD by FACS analysis (reference value: 9 %); format: functional
Procedure, shortened: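 Cells plated 24 h before treatment, then exposed 24 h to 0.5, 5, 15 or 50 μM compound (final DMSO 0.5%); vehicle controls included. Cells scraped and stained with annexin V-FITC and 7-AAD for 15 min on ice in the dark. Flow cytometry with 488 nm excitation, 10,000 gated cells. Early apoptosis was annexin V+/7-AAD−, late was annexin V+/7-AAD+.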

[17] = system: BXPC-3; experiment: Induction of apoptosis in human BxPC3 cells assessed as late apoptosis at 0.5 uM using annexin V/7-AAD by FACS analysis (reference value: 9 %); format: functional
[18] = system: BXPC-3; experiment: Induction of apoptosis in human BxPC3 cells assessed as early apoptosis at 15 uM using annexin V/7-AAD by FACS analysis (reference value: 9 %); format: functional
[19] = system: PC-3; experiment: Cell cycle arrest in human PC3 cells assessed as accumulation at >G2/M phase at 50 uM after 24 hrs using propidium iodide staining by FACS analysis (reference value: 6 %); format: functional
[20] = system: PC-3; experiment: Cell cycle arrest in human PC3 cells assessed as accumulation at G2 phase at 50 uM after 24 hrs using propidium iodide staining by FACS analysis (reference value: 12 %); format: functional
[21] = system: PC-3; experiment: Cell cycle arrest in human PC3 cells assessed as accumulation at sub G1 phase at 15 uM after 24 hrs using propidium iodide staining by FACS analysis (reference value: 4 %); format: functional
[22] = system: IGROV-1; experiment: Cell cycle arrest in human IGROV1 cells assessed as accumulation at G2 phase at 50 uM after 24 hrs using propidium iodide staining by FACS analysis (reference value: 19 %); format: functional
[23] = system: IGROV-1; experiment: Cell cycle arrest in human IGROV1 cells assessed as accumulation at G2 phase at 5 uM after 24 hrs using propidium iodide staining by FACS analysis (reference value: 19 %); format: functional
[24] = system: IGROV-1; experiment: Cell cycle arrest in human IGROV1 cells assessed as accumulation at S phase at 50 uM after 24 hrs using propidium iodide staining by FACS analysis (reference value: 29 %); format: functional
[25] = system: BXPC-3; experiment: Cell cycle arrest in human BxPC3 cells assessed as accumulation at >G2/M phase at 5 uM after 24 hrs using propidium iodide staining by FACS analysis (reference value: 6 %); format: functional; procedure, shortened: as §1
[26] = system: BXPC-3; experiment: Cell cycle arrest in human BxPC3 cells assessed as accumulation at G2 phase at 50 uM after 24 hrs using propidium iodide staining by FACS analysis (reference value: 12 %); format: functional; procedure, shortened: as §1

SMILES: CN1CCN(CCCc2ccc(C(c3ccccc3)C34CC5CC(CC(C5)C3)C4)cc2)CC1 (stereo not given)
- Activity [1]: 31%
- Activity [2]: Non-toxic
- GI50 [3]: 3.41 µM
- LC50 [3]: 0.0088 µM
- TGI [3]: 6.1 µM
- GI50 [4]: 3.62 µM
- TGI [4]: 5.93 µM
- CC50 ([4]; read-out: LC50 (the source's name)): 0.00824 µM
- inhibition in vivo at 55 mg/kg [5]: 25%
- inhibition in vivo at 55 mg/kg [6]: 44.5%
- inhibition in vivo at 50 mg/kg [7]: 41.6%
- Activity [8]: 4%
- Activity [9]: 4%
- Activity [10]: 9%
- Activity [11]: 2%
- Activity [12]: 9%
- Activity [13]: 43%
- Activity [14]: 92%
- Activity [15]: 71%
- Activity [16]: 44%
- Activity [17]: 7%
- Activity [18]: 19%
- Activity [19]: 17%
- Activity [20]: 11%
- Activity [21]: 25%
- Activity [22]: 10%
- Activity [23]: 21%
- Activity [24]: 28%
- Activity [25]: 5%
- Activity [26]: 9%
